Screening data as filed in PubChem BioAssay.
The list is not random: actives were taken first. Their share in the collection is about 4.3%.
RAM network inh: blocks the yeast RAM network. S. cerevisiae dse1pr::URA3 reporter, 5-FOA growth OD615, 2 d; analog-sensitive cbk1-as2 kinase mutant strain. 190,000 tested, 1.8% active. inhibition, % at 50 µM. AID 868;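 active = inhibition above a set limit, 3 SD over mean compound inhibition, cut at about 8.4% in these data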;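 also: 0% = DMSO-only wells with no growth and 100% = 10 µM 1-NA-PP1 full growth; inhibition rescues growth on 5-FOA so higher OD means more RAM inhibition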
WT yeast gro inh: growth inhibition of WT yeast, mitochondrial fusion screen; 190,000 tested, 2.1% active; inhibition, % at 10 µM; AID 1362; mitochondrial fusion phenotypic screen, WT strain; in the data active = inhibition above about 58%; tested in S. cerevisiae
Yeast life ext: extends the lifespan of yeast | S. cerevisiae growth with nicotinamide, OD615; deaD strain in restrictive glucose medium | inhibition of the nicotinamide effect, % at 10 µM | 130,000 tested, 0.68% active | AID 775;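 active = inhibition above a set limit, placed 3 SD over the median of all compounds, cut at about 26% in these data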;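 also: 0% = nicotinamide-treated wells and 100% = cells grown without nicotinamide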
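Assay system: engineered S. cerevisiae DeaD replicative-lifespan strain, galactose-grown log-phase cells; Buffer or medium: CSMM-D glucose medium, restrictive; Probe or stimulus: nicotinamide 1.5 mM; Compound: single dose 10 µM compound, 0.25% DMSO; Schedule: 4 h preincubation then 48 h treatment at 30 °C; Technique: OD615 measurement.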
Yeast growth inh: reduces growth of yeast BB579 in restrictive medium | inhibition, % at 10 µM | S. cerevisiae BB579 growth, OD615, 48 h | AID 804 | 140,000 tested, 0.51% active;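 active = inhibition above a set limit, 3 SD over the mean compound inhibition, cut at about 44% in these data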
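Test system: S. cerevisiae DeaD strain BB579 yeast; Medium: restrictive CSMM-D medium; Compound: one dose, 10 µM compound with 0.25% DMSO; Incubation: 4 h cell preincubation, 48 h compound exposure, 30 °C humidified; Signal: OD at 615 nm; Benchmarks: amphotericin B at 10 µg/mL as positive control.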
* = called active by the depositor; . = no result shown.

SMILES	RAM network inh	WT yeast gro inh	Yeast life ext	Yeast growth inh
COc1ccc(NC(=O)C2CCCN(S(=O)(=O)c3ccc4c(c3)oc(=O)n4C)C2)c(OC)c1 (centres undefined)	1	11	-8	-29
O=C(Nc1ccccc1-c1ccccc1)C12CC3CC(CC(C3)C1)C2	6	9	-20	-35
C#CCNC(=O)C1=C[C@H](C2CCCCC2)[C@@H](CCCO)[C@H](OCC)O1	1	-1	.	.
Cc1cc2c(cc1C)CSC(c1ccccc1OC(=O)C(C)(C)C)SC2	5	64*	-3	-28
O=C(O)c1cnc(-c2ccccc2)nc1Sc1ccc(Cl)cc1	8.6*	15	-8	-13
Cc1cc(C)cc(N=Cc2ccc([N+](=O)[O-])s2)c1	-1	41	-11	100*
O=C(NCc1ccc(Cl)cc1)c1ccccc1Oc1ccccc1	1	61*	-10	-44
O=C(/C=C/c1ccc2c(c1)OCO2)NCCSCc1cccc(Cl)c1	9.0*	52	-12	-19
CCCCCCCCCC(=O)NNC(=O)c1c(O)c2ccccc2n(CC)c1=O	10*	0	.	.
CCCC(=O)NC(=S)Nc1nc(-c2ccc(OC)cc2)cs1	10*	0	3	-24
Cc1ccc(-c2nc3sc(C(N)=O)c(N)c3c3c2CCCC3)cc1	-1	50	-7	46*
CCOc1ccc(N(CC(=O)Nc2ccccc2C(=O)N2CCOCC2)S(=O)(=O)c2ccc(F)cc2)cc1	0	-4	2	-2
O=C(O)CCn1cc(/C=C/C(=O)c2ccc(Cl)cc2)c(-c2ccc(Br)cc2)n1	4	18	-10	52*
CCOC(=O)c1cc(CC)sc1/N=C/c1c(O)ccc2ccccc12	3	-6	32*	-6
S=c1[nH]ncn1/N=C/c1cccc(Oc2ccccc2)c1	0	73*	-9	-30
CCc1cccc(CC)c1NC(=S)NCCc1c(C)[nH]c2ccc(C)cc12	7	78*	-1	32
COCCNC(=O)C12CC3CC(C1)CC(c1ccccc1)(C3)C2	1	6	.	.
CCCc1sc(N/N=C/c2ccccn2)nc1-c1ccc(F)cc1	3	83*	.	-33
O=C1ON=C(c2ccccc2)/C1=C/c1cccnc1	0	9	.	.
Cn1c(=O)c2c(ncn2CC(=O)OCC(=O)Nc2ccccc2Cl)n(C)c1=O	1	-14	-1	-34
O=C(OCCN1C(=O)c2cccc3c(N4CCOCC4)ccc(c23)C1=O)c1cc(Cl)cc(Cl)c1	8.5*	23	0	-26
CCN1/C(=C2\SC(=S)N(Cc3ccccc3)C2=O)Sc2ccccc21	7	1	-3	-36
N#C/C(=C\c1ccc2c(c1)OCCO2)C(=O)NC1CCCCC1	4	6	2	-17
COC(=O)C1=C(C)N(c2cccc(OC)c2)C(=O)/C1=C\c1ccco1	9.0*	2	20	-36
CCN(CC)P(=O)(Nc1ccc(C)cc1Br)c1ccc(N(C)C)cc1NC(=O)c1ccco1 (centres undefined)	2	60*	.	.
SMILES	RAM network inh	WT yeast gro inh	Yeast life ext	Yeast growth inh
CN1C(=O)/C(=C/C=C2\SCCN2C)SC1=S	6	-9	3	-62
CCOP(=O)(OCC)c1nc(-c2cccc([N+](=O)[O-])c2)oc1N1CCCCC1	0	-21	.	.
CC1CCN(c2nc(/C=C/c3ccccc3)nc3ccccc23)CC1	-1	66	-12	91*
O=C(NCCOc1ccc(Cl)cc1)c1ccc2ccccc2n1	1	62*	.	.
O=C(OCC(=O)c1c[nH]c2ccccc12)c1ccc([N+](=O)[O-])s1	1	97	.	.
CC1(C(=O)OCC(=O)c2c[nH]c3ccccc23)CC1(Cl)Cl (centres undefined)	-2	67*	-23	-44
C=CC[n+]1c(-c2ccc(Cl)cc2Cl)csc1Nc1c(C)n(C)n(-c2ccccc2)c1=O	0	24	.	.
O=C(COC(=O)c1cccc(C(=O)OCC(=O)NCc2ccc(F)cc2)n1)NCc1ccc(F)cc1	4	-10	3	-26
COc1ccccc1NC(=O)c1ccc2nc(-c3ccccc3)c(-c3ccccc3)nc2c1	1	-10	-12	-9
CCOC(=O)CSC1=N/C(=C\c2ccc(OC)c(OC)c2)C(=O)N1C	7	21	-1	-29
CCOC(=O)c1ccc(NC(=O)CN2C(=O)C(CC)SC(CC)C2=O)cc1 (centres undefined)	9.6*	-32	5	-22
COc1ccc(OC)c(/C=N/NC(=O)CSc2cc(C)nc3c(OC)cccc23)c1	1	-1	.	.
CC(C)[C@H](NC(=O)c1ccc(F)cc1)C(=O)NC1=NCCS1	-1	5	.	.
CCOc1ccc(/C=N/Nc2ccc(C(F)(F)F)cc2[N+](=O)[O-])cc1O	3	13	0	-39
